Laboratory results published in ChEMBL document CHEMBL4689842, “EUbOPEN Chemogenomics Library wave 1” (2021).

Tested on: HEK-293T
Assay: Multiplex assay against HEK293T;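 as to Population Tubulin-Different-Phenotype (%): share of the cells with healthy nuclei that show this phenotype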
Type: toxicity, cell-based
Conditions: human
Method in brief: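 Cells were classed with CellPathfinder machine-learning gating, first as Hoechst high-intensity objects or normal cells, then (normal cells) as healthy, pyknosed or fragmented nuclei, and finally (pyknosed cells) as mitotic or apoptotic. Staining of live cells at seeding used Hoechst33342, BioTracker Green Microtubule Cytoskeleton Dye, MitoTracker Red and Annexin V Alexa Fluor 680, with imaging on a CQ1 microscope at 37°C and 5% CO2 after compound addition. Tubulin, mitochondrial-mass and membrane-permeability phenotypes are per cents of healthy-nucleus cells.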

[1] = 12 h, 1 µM, compound concentration 1 uM, replicate 1
[2] = 12 h, 1 µM, compound concentration 1 uM, replicate 2
[3] = 12 h, 10 µM, compound concentration 10 uM, replicate 1
[4] = 12 h, 10 µM, compound concentration 10 uM, replicate 2
[5] = 24 h, 1 µM, compound concentration 1 uM, replicate 1
[6] = 24 h, 1 µM, compound concentration 1 uM, replicate 2
[7] = 24 h, 10 µM, compound concentration 10 uM, replicate 1
[8] = 24 h, 10 µM, compound concentration 10 uM, replicate 2

## C=CC(=O)Nc1cccc(Oc2nc(Nc3ccc(N4CCN(C)CC4)cc3OC)ncc2Cl)c1
[1]
  Population Apoptotic (%): 22%
  Population Fragmented Nuclei (%): 21%
  Population Healthy Nuclei (%): 27%
  Population Hoechst High Intensity Objects (%): 18%
  Population Membrane Permeable-Phenotype (%): 13%
  Population Mitochondria Different-Phenotype (%): 25%
  Population Mitotic Cells (%): 77%
  Population Normal (%): 81%
  Population Pyknosed Nuclei (%): 50%
  Population Tubulin-Different-Phenotype (%): 77%
  Total Cell Count: 425
[2]
  Population Apoptotic (%): 11%
  Population Fragmented Nuclei (%): 4%
  Population Healthy Nuclei (%): 70%
  Population Hoechst High Intensity Objects (%): 7%
  Population Membrane Permeable-Phenotype (%): 11%
  Population Mitochondria Different-Phenotype (%): 54%
  Population Mitotic Cells (%): 88%
  Population Normal (%): 92%
  Population Pyknosed Nuclei (%): 25%
  Population Tubulin-Different-Phenotype (%): 98%
  Total Cell Count: 1025
[3]
  Population Apoptotic (%): 16%
  Population Fragmented Nuclei (%): 10%
  Population Healthy Nuclei (%): 70%
  Population Hoechst High Intensity Objects (%): 12%
  Population Membrane Permeable-Phenotype (%): 3%
  Population Mitochondria Different-Phenotype (%): 8%
  Population Mitotic Cells (%): 83%
  Population Normal (%): 87%
  Population Pyknosed Nuclei (%): 18%
  Population Tubulin-Different-Phenotype (%): 18%
  Total Cell Count: 722
[4]
  Population Apoptotic (%): 8%
  Population Fragmented Nuclei (%): 7%
  Population Healthy Nuclei (%): 86%
  Population Hoechst High Intensity Objects (%): 3%
  Population Membrane Permeable-Phenotype (%): 4%
  Population Mitochondria Different-Phenotype (%): 15%
  Population Mitotic Cells (%): 91%
  Population Normal (%): 96%
  Population Pyknosed Nuclei (%): 6%
  Population Tubulin-Different-Phenotype (%): 16%
  Total Cell Count: 1384
[5]
  Population Apoptotic (%): 36%
  Population Fragmented Nuclei (%): 23%
  Population Healthy Nuclei (%): 33%
  Population Hoechst High Intensity Objects (%): 16%
  Population Membrane Permeable-Phenotype (%): 10%
  Population Mitochondria Different-Phenotype (%): 49%
  Population Mitotic Cells (%): 63%
  Population Normal (%): 83%
  Population Pyknosed Nuclei (%): 43%
  Population Tubulin-Different-Phenotype (%): 78%
  Total Cell Count: 379
[6]
  Population Apoptotic (%): 13%
  Population Fragmented Nuclei (%): 8%
  Population Healthy Nuclei (%): 76%
  Population Hoechst High Intensity Objects (%): 7%
  Population Mitochondria Different-Phenotype (%): 36%
  Population Mitotic Cells (%): 86%
  Population Normal (%): 92%
  Population Pyknosed Nuclei (%): 14%
  Population Tubulin-Different-Phenotype (%): 89%
  Total Cell Count: 1188
[7]
  Population Apoptotic (%): 8%
  Population Fragmented Nuclei (%): 11%
  Population Healthy Nuclei (%): 79%
  Population Hoechst High Intensity Objects (%): 8%
  Population Membrane Permeable-Phenotype (%): 11%
  Population Mitochondria Different-Phenotype (%): 5%
  Population Mitotic Cells (%): 92%
  Population Normal (%): 91%
  Population Pyknosed Nuclei (%): 8%
  Population Tubulin-Different-Phenotype (%): 23%
  Total Cell Count: 923
[8]
  Population Apoptotic (%): 2%
  Population Fragmented Nuclei (%): 18%
  Population Healthy Nuclei (%): 78%
  Population Hoechst High Intensity Objects (%): 2%
  Population Membrane Permeable-Phenotype (%): 7%
  Population Mitochondria Different-Phenotype (%): 2%
  Population Mitotic Cells (%): 97%
  Population Normal (%): 97%
  Population Pyknosed Nuclei (%): 3%
  Population Tubulin-Different-Phenotype (%): 12%
  Total Cell Count: 2281
